Assay results of several laboratories.
Protocols differ between the studies behind these lines.
Organism: Plasmodium falciparum
Observed: parasite growth

| Structure (SMILES) | assay | test system | conditions | IC50 |
| --- | --- | --- | --- | --- |
| Cc1[nH]c(/C=C2\N=C(c3ccc[nH]3)C=C2OCc2ccccc2)cc1Cc1ccc(OC(F)(F)F)cc1 | SYBR Green | D6 | 72 h, blood stage | 0.00963 µM |
| N=C(CC(O)c1nc2ccccc2c2ccc(Cl)cc12)Nc1ccc(F)cc1 (stereo not shown) | ELISA | 3D7 | 72 h, blood stage | 0.0187 µM |
| Cc1ccc(N(CC2=NCCN2)c2cccc(O)c2)cc1 |  | NF54 | blood stage | 36.6 µM |
| CCC1=C(CC)/C(=C/c2[nH]c(Cc3ccc(Cl)cc3)cc2Cc2ccc(Cl)cc2)N=C1c1ccc[nH]1 | SYBR Green | D6 | 72 h, blood stage | 0.0796 µM |
| CCN(CC)CCCC(C)Nc1ccnc2cc(Cl)ccc12 (stereo not shown) |  |  | 72 h, blood stage | 0.0282 µM |
| N=C(CC(O)c1cc2c(F)cc(F)cc2c2cc(C(F)(F)F)ccc12)Nc1ccc(F)c(F)c1 (stereo not shown) | ELISA | 3D7 | 72 h, blood stage | 0.0072 µM |
| COc1ccc2cc1Oc1ccc(cc1)C[C@H]1c3c(cc4c(c3Oc3cc5c(cc3OC)CCN(C)[C@@H]5C2)OCO4)CCN1C | SYBR Green | 3D7 | blood stage | 0.664 µM |
| N=C(CC(O)c1nc2ccccc2c2ccc(Br)cc12)Nc1ccc(F)cc1 (stereo not shown) | ELISA | 3D7 | 72 h, blood stage | 0.0195 µM |
| CCN(CC)CCCC(C)Nc1ccnc2cc(Cl)ccc12 (stereo not shown) | SYBR Green | 3D7 | blood stage | 0.0224 µM |
| N=C(CC(O)c1nc2ccccc2c2ccccc12)Nc1ccc(F)cc1 (stereo not shown) | ELISA | 3D7 | 72 h, blood stage | 0.123 µM |
| CC1=C(C)/C(=C/c2[nH]c(Cc3ccc(OC(F)(F)F)cc3)cc2Cc2ccc(OC(F)(F)F)cc2)N=C1c1ccc[nH]1 | SYBR Green | D6 | 72 h, blood stage | 1.3 µM |
| CO[C@H]1/C=C/O[C@@]2(C)Oc3c(C)c(O)c4c(O)c(c(/C=N/N5CCN(C)CC5)c(O)c4c3C2=O)NC(=O)/C(C)=C\C=C\[C@H](C)[C@H](O)[C@@H](C)[C@@H](O)[C@@H](C)[C@H](OC(C)=O)[C@@H]1C |  | NF54 | blood stage | 0.9 µM |
| N=C(CC(O)c1nc2cc(F)ccc2c2ccc(F)cc12)Nc1ccc(F)cc1 (stereo not shown) | ELISA | DD2 | 72 h, drug-resistant strain, blood stage | 0.936 µM |
| CO[C@H]1C[C@H](O[C@@H]2/C(C)=C/C[C@@H]3C[C@@H](C[C@]4(CC[C@H](C)[C@@H](C5CCCCC5)O4)O3)OC(=O)[C@@H]3C=C(C)/C(=N/O)[C@H]4OC/C(=C\C=C\[C@@H]2C)[C@]43O)O[C@@H](C)[C@@H]1O | SYBR Green | 3D7 | blood stage | 0.553 µM |
| COC1=C(OC)/C(=C/c2[nH]c(Cc3ccc(Cl)cc3)cc2Cc2ccc(Cl)cc2)N=C1c1ccc[nH]1 | SYBR Green | D6 | 72 h, blood stage | > 2.5 µM |
| CCCCCCCCNC(C)C(O)c1ccc(SC(C)C)cc1 (stereo not shown) |  | NF54 | blood stage | 0.0726 µM |
| Cc1[nH]c(/C=C2\N=C(c3ccc[nH]3)C3=C2OCCO3)cc1Cc1ccc(OC(F)(F)F)cc1 | SYBR Green | D6 | 72 h, blood stage | 0.0303 µM |
| CCCCCCCCCCCCCCCCCC(=O)O | SYBR Green | 3D7 | 48 h, blood stage | 7.66 µg/mL |
| CCC1=C(CC)/C(=C/c2cc(Cc3ccc(OC(F)(F)F)cc3)c(C)[nH]2)N=C1c1ccc[nH]1 | SYBR Green | D6 | 72 h, blood stage | 0.265 µM |
| CNCC[C@H](Oc1cccc2ccccc12)c1cccs1 | SYBR Green | 3D7 | blood stage | 0.233 µM |
| COC1=CC(c2ccc[nH]2)=N/C1=C\c1[nH]c(C(=O)O)cc1Cc1ccc(OC(F)(F)F)cc1 | SYBR Green | D6 | 72 h, blood stage | > 2.5 µM |
| N=C(CC(O)c1cc2cccnc2c2cccnc12)Nc1ccc(F)cc1 (stereo not shown) | ELISA | 3D7 | 72 h, blood stage | 3.2 µM |
